From ChEMBL document CHEMBL3112446, “Discovery and optimization of a new class of pyruvate kinase inhibitors as potential therapeutics for the treatment of methicillin-resistant Staphylococcus aureus infections” (Bioorg Med Chem, 2014)
Values after ≈ are worked out from the molar mass of the structure shown.

Assays:
[1] = molecular target: Pyruvate kinase PKLR (Homo sapiens) (UniProt P30613); test: Inhibition human pyruvate kinase L at 10 uM
In short: (§1)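 His-tagged recombinant human PK isoforms were used. Compounds were diluted in 100% DMSO and tested at 10 µM, the highest concentration tested. Values are percent inhibition of enzymatic activity.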

[2] = molecular target: Pyruvate kinase PKLR (Homo sapiens) (UniProt P30613); test: Inhibition human pyruvate kinase R at 10 uM; in short: as §1
[3] = molecular target: Pyruvate kinase PKM (Homo sapiens) (UniProt P14618); test: Inhibition human pyruvate kinase M2 at 10 uM; in short: as §1
Pyruvate kinase PKM (Homo sapiens), sequence (P14618 2-531 limits assumed): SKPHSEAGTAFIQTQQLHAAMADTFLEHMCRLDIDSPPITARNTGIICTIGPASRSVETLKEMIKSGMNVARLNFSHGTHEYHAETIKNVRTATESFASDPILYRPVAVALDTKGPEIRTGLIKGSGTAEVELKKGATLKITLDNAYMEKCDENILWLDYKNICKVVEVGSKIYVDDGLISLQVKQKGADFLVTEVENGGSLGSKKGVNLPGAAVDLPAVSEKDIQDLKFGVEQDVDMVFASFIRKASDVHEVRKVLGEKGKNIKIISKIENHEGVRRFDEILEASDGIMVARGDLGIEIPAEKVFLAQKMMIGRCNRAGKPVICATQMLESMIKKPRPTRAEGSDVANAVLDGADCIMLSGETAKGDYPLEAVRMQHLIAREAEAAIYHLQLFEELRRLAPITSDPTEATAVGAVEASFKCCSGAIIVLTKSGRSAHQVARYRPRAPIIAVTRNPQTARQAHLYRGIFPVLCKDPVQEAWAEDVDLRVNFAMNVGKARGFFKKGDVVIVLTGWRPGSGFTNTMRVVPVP

[4] = molecular target: Pyruvate kinase PKM (Homo sapiens) (UniProt P14618); test: Inhibition human pyruvate kinase M1 at 10 uM; in short: as §1
Staphylococcus aureus [5] = test: Ratio of MIC90 for Staphylococcus aureus ATCC 29213 in presence of efflux inhibitor verapamil to MIC90 for Staphylococcus aureus ATCC 29213 in absence of efflux inhibitor verapamil; format: functional
In short: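 S. aureus ATCC 29213 broth microdilution in 96-well format, run in parallel in CAMHB with and without verapamil (200 mg/L, sub-inhibitory). Compounds were twofold serially diluted in DMSO and added to ~2.5 × 10^5 CFU/ml. Plates were incubated 18–24 h at 37 °C and read at OD600, with inhibitor-only wells subtracted as background. MIC is the lowest concentration giving complete growth inhibition versus compound-free wells, in duplicate or triplicate. The ratio compares the MIC with verapamil to the MIC without.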

Staphylococcus aureus [6] = test: Antibacterial activity against Staphylococcus aureus ATCC 29213 by two fold serial dilution method in presence of efflux inhibitor verapamil; format: functional
In short: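 S. aureus ATCC29213, 96-well twofold broth microdilution in CAMHB with verapamil 200 mg/L (sub-inhibitory) versus plain CAMHB. Incubated 18–24 h at 37 °C, OD600 read, compound-plus-medium background subtracted. MIC is the lowest concentration giving complete growth inhibition relative to compound-free wells.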

[7] = Inhibition of methicillin-resistant Staphylococcus aureus pyruvate kinase
In short: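 His-tagged MRSA PK. Compounds diluted in 100% DMSO. IC50 calculated from a triplicate 15-point titration.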

Staphylococcus aureus [8] = test: Inhibition of methicillin-resistant Staphylococcus aureus pyruvate kinase at 10 uM
In short: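 His-tagged MRSA PK. Compounds diluted in 100% DMSO. Percent inhibition reported at the highest concentration tested, 10 µM.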

Staphylococcus aureus [9] = test: Antibacterial activity against Staphylococcus aureus ATCC 29213 by two fold serial dilution method; format: functional
HEK293 [10] = test: Cytotoxicity against HEK293 cells assessed as cell viability at 100 ug/ml; format: cell-based; conditions: human
HEK293 [11] = test: Cytotoxicity against HEK293 cells assessed as cell viability at 10 ug/ml; format: cell-based; conditions: human
HEK293 [12] = test: Cytotoxicity against HEK293 cells assessed as cell viability at 1 ug/ml; format: cell-based; conditions: human
Staphylococcus aureus [13] = test: Inhibition of methicillin-resistant Staphylococcus aureus pyruvate kinase at 1 uM
Staphylococcus aureus [14] = test: Antibacterial activity against methicillin-resistant Staphylococcus aureus MW2 by two fold serial dilution method; format: functional

Pyruvate kinase PKLR (Homo sapiens), sequence (P30613 whole entry, looked up, canonical isoform): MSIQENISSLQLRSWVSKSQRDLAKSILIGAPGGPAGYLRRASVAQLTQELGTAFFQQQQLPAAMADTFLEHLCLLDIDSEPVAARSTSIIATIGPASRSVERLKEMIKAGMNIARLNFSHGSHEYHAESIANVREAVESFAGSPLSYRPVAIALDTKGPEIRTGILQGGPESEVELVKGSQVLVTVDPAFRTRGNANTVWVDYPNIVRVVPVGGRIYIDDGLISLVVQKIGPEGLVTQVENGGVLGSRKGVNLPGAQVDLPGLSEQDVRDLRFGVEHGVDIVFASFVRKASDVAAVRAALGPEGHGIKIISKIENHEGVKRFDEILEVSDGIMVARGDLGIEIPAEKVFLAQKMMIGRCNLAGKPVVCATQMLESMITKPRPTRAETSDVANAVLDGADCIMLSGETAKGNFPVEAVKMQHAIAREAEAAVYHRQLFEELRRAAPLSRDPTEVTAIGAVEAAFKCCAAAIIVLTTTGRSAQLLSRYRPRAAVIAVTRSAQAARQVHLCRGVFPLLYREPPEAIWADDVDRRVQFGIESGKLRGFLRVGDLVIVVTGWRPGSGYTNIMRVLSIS

Row | SMILES | inhibition [1] [%] | inhibition [2] [%] | inhibition [3] [%] | inhibition [4] [%] | IC50 ([7]; read-out: IC50) [nM] | inhibition (Staphylococcus aureus [8]) [%] | MIC>98 (Staphylococcus aureus [9]) [µg/mL] | also measured
1 | Brc1cc2cc(-c3cc4cc(Br)c(Br)cc4[nH]3)[nH]c2cc1Br | 8.2 | 20.7 | 2.3 | 11.1 | 2 | 97.6 |  | Ratio (Staphylococcus aureus [5]): 4; MIC (Staphylococcus aureus [6]): 16 µg/mL
2 | OCCn1c(-c2cc3ccc(Br)cc3[nH]2)cc2cc(Br)ccc21 | 6.8 | 25.2 | 12.1 | 14.6 | 1.3 | 101 | 2 (≈ 4.61 µM) | 
3 | Brc1ccc2cc(C#Cc3cc4ccccc4[nH]3)[nH]c2c1 |  |  |  |  | 7.1 |  | >64 | 
4 | Brc1ccc2[nH]c(CCc3cc4ccc(Br)cc4[nH]3)cc2c1 |  |  |  |  | 6.3 |  | >64 | 
5 | Brc1ccc2[nH]c(-c3cc4cc(Br)c(Br)cc4[nH]3)cc2c1 |  |  |  |  | 1.6 |  | 1 (≈ 2.13 µM) | 
6 | Brc1ccc2cc(-c3cc4ccccc4s3)[nH]c2c1 |  |  |  |  | 14 |  | >64 | 
7 | Brc1ccc2cc(-c3cc4ccccc4o3)[nH]c2c1 | -6 | -5.5 | 0.4 | 5.3 | 108 | 95.9 | >64 | 
8 | Brc1ccc2cc(-c3cc4ccccc4[nH]3)[nH]c2c1 |  |  |  |  | 21.4 |  | 2 (≈ 6.43 µM) | 
9 | Brc1ccc2cc(/C=C/c3cc4ccc(Br)cc4[nH]3)[nH]c2c1 |  |  |  |  | 3.9 |  | >64 | 
10 | Brc1ccc2cc(-c3nc4ccccc4s3)[nH]c2c1 | 7.8 | 21.6 | 3 | 12.4 | 152 | 89.8 | >64 | 
11 | Brc1ccc2c(c1)cc(-c1cc3ccc(Br)cc3[nH]1)n2CCN1CCOCC1 | 32.1 | 50.7 | 3.5 | 13.1 | 1.2 | 101 | >64 | 
12 | Brc1ccc2[nH]c(-c3nc4ccc(Br)cc4s3)cc2c1 |  |  |  |  | 4.1 |  | >64 | 
13 | O=C(O)Cn1c(-c2cc3ccc(Br)cc3[nH]2)cc2cc(Br)ccc21 |  |  |  |  | 11.1 |  | >64 | 
14 | Brc1ccc2cc(CCc3cc4ccc(Br)cc4[nH]3)[nH]c2c1 | 9.7 | 24.1 | 1.3 | 9.9 | 6.5 | 93.4 | >64 | Cell viability (HEK293 [10]): 85%; Cell viability (HEK293 [11]): 92%; Cell viability (HEK293 [12]): 104%
15 | Brc1ccc2[nH]c(/C=C/c3cc4ccc(Br)cc4[nH]3)cc2c1 |  |  |  |  | 4.1 |  | >64 | 
16 | Brc1ccc2cc(-c3ccc(-c4cc5ccc(Br)cc5[nH]4)cc3)[nH]c2c1 |  |  |  |  |  |  | >64 | inhibition (Staphylococcus aureus [13]): 54%
17 | O=[N+]([O-])c1cc(-c2cc3ccccc3[nH]2)ccc1-c1cc2ccc(Br)cc2[nH]1 | -8.9 | 0 | 6.8 | 9.5 | 1.8 | 86.2 | 2 (≈ 4.63 µM) | 
18 | COc1cc(-c2cc3ccccc3[nH]2)ccc1-c1cc2ccc(Br)cc2[nH]1 | 4.3 | 13.5 | 14.6 | 7.3 | 2.1 | 62.2 | >64 | 
19 | Brc1ccc2[nH]c(-c3cc4cc(Br)ccc4[nH]3)cc2c1 | 9.8 | 24.4 | 0.5 | 12.3 | 3 | 71 |  | 
20 | Brc1cc2cc(-c3cc4ccccc4[nH]3)[nH]c2cc1Br |  |  |  |  |  | 39 |  | 
21 | Cn1c(C#Cc2cc3ccc(Br)cc3[nH]2)cc2ccc(Br)cc21 |  |  |  |  | 13.7 |  | >64 | 
22 | CN1CCN(CCn2c(-c3cc4ccc(Br)cc4[nH]3)cc3cc(Br)ccc32)CC1 | 16.8 | 26.1 | 1.7 | 3.2 | 2 | 100 | 4 (≈ 7.75 µM) | 

Row | SMILES | inhibition [1] [%] | inhibition [2] [%] | inhibition [3] [%] | inhibition [4] [%] | IC50 ([7]; read-out: IC50) [nM] | inhibition (Staphylococcus aureus [8]) [%] | MIC>98 (Staphylococcus aureus [9]) [µg/mL] | also measured
23 | O=C(Cn1c(-c2cc3ccc(Br)cc3[nH]2)cc2cc(Br)ccc21)N1CCOCC1 |  |  |  |  | 6 |  | >64 | 
24 | Brc1ccc2[nH]c(C#Cc3cc4ccc(Br)cc4[nH]3)cc2c1 | 14 | 27.8 | 8.7 | 19.5 | 4.7 | 86.3 | 16 (≈ 38.6 µM) | 
25 | Brc1ccc2cc(-c3ccc(-c4cc5ccccc5[nH]4)cc3)[nH]c2c1 |  |  |  |  | 5.6 |  | >64 | 
26 | Brc1ccc2cc(-c3cc4cc(-c5ccccc5)ccc4[nH]3)[nH]c2c1 |  |  |  |  | 2.2 |  | >64 | 
27 | Fc1ccc2[nH]c(-c3cc4ccc(Br)cc4[nH]3)cc2c1 |  |  |  |  | 2.8 |  |  | MIC (Staphylococcus aureus [14]): 0.5 µg/mL (≈ 1.52 µM)
28 | Brc1ccc2cc(C#Cc3cc4ccc(Br)cc4[nH]3)[nH]c2c1 |  |  |  |  | 2.4 |  | >64 | 
29 | Brc1ccc2cc(-c3ccc(-c4cc5ccc(Br)cc5[nH]4)s3)[nH]c2c1 |  |  |  |  |  |  | >64 | inhibition (Staphylococcus aureus [13]): 28%
30 | Brc1ccc2[nH]c(-c3cc4ccccc4[nH]3)cc2c1 |  |  |  |  |  | 36 |  | 
31 | Brc1ccc2[nH]c(-c3cc4ccccc4o3)cc2c1 |  |  |  |  |  | 45 |  | 
32 | Brc1ccc2[nH]c(-c3cc4ccc(Br)cc4[nH]3)cc2c1 | 6.1 | 13.6 | 8.7 | 6.9 | 2.2 | 97.8 |  | MIC (Staphylococcus aureus [14]): 0.5 µg/mL (≈ 1.28 µM)
33 | Cn1c(C#Cc2cc3ccc(Br)cc3n2C)cc2ccc(Br)cc21 |  |  |  |  |  | 27 |  | 
34 | Brc1ccc2[nH]c(-c3nc4ccccc4s3)cc2c1 |  |  |  |  | 358 |  | >64 | 
35 | COCn1c(-c2cc3ccc(Br)cc3[nH]2)cc2cc(Br)ccc21 |  |  |  |  | 1.9 |  | >64 | Cell viability (HEK293 [10]): 73%; Cell viability (HEK293 [11]): 102%; Cell viability (HEK293 [12]): 123%
36 | Brc1ccc2[nH]c(-c3cc4ccccc4s3)cc2c1 |  |  |  |  |  |  | >64 | inhibition (Staphylococcus aureus [13]): 42%
37 | Brc1ccc2cc(-c3cc4cc(Br)c(Br)cc4[nH]3)[nH]c2c1 | 23.7 | 33.4 | 15.8 | 8.6 | 1.5 | 94.1 | 0.5 (≈ 1.07 µM) | Cell viability (HEK293 [10]): 63%; Cell viability (HEK293 [11]): 71%; Cell viability (HEK293 [12]): 102%
38 | COc1ccc2[nH]c(-c3cc4ccc(Br)cc4[nH]3)cc2c1 |  |  |  |  | 2.5 |  | >64 | Cell viability (HEK293 [10]): 72%; Cell viability (HEK293 [11]): 88%; Cell viability (HEK293 [12]): 107%
39 | Brc1ccc2cc(-c3cccc(-c4cc5ccccc5[nH]4)c3)[nH]c2c1 |  |  |  |  |  | 36 |  | 
40 | Cn1c(-c2cc3ccc(Br)cc3[nH]2)cc2cc(Br)ccc21 | 2.8 | 2.7 | 9.1 | 13.9 | 1 | 99 | >64 | 
41 | Brc1ccc2cc(-c3cc4ccc(Br)cc4[nH]3)[nH]c2c1 | 7.9 | 18.3 | 0.1 | 10.3 | 7 | 84.9 |  | Cell viability (HEK293 [10]): 118%; Cell viability (HEK293 [11]): 106%; Cell viability (HEK293 [12]): 103%; Ratio (Staphylococcus aureus [5]): 32; MIC (Staphylococcus aureus [6]): 0.5 µg/mL
42 | Brc1ccc2cc(/C=C/c3cc4ccccc4[nH]3)[nH]c2c1 | 12.9 | 23.8 | -0.9 | 16.1 | 4.5 | 93.4 | >64 | Cell viability (HEK293 [10]): 115%; Cell viability (HEK293 [11]): 114%; Cell viability (HEK293 [12]): 107%
43 | Cn1c(-c2cc3cc(Br)ccc3[nH]2)cc2ccc(Br)cc21 |  |  |  |  |  | 25 |  | IC50 [7]: Not Active
